{"source": "ChEMBL document CHEMBL5705886", "about": "“GSK1070916, a potent Aurora B/C kinase inhibitor with broad antitumor activity in tissue culture cells and human tumor xenograft models” (Mol Cancer Ther, 2009)", "key": {"NCI-H1299": {"system": "NCI-H1299", "test": "Antiproliferative activity against human NCI-H1299 cells assessed as inhibition of cell viability measured for 6 to 7 days by cell titer glo assay", "type": "functional, cell-based", "outline": "(§1)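 Cells seeded in recommended growth medium, incubated overnight at 37°C in 5% CO2, then exposed to serial dilutions of inhibitor for 6–7 d. A parallel plate was read with CellTiter-Glo at compound addition as a T=0 value. The luminescent viability readout had no-cell background subtracted and was expressed as % of DMSO control.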"}, "MV-4-11 (human)": {"system": "MV-4-11 (human)", "test": "Antitumor activity in human MV-4-11 cells xenografted in NOD-SCID mouse assessed as median survival time at 10 mg/kg, ip administered once daily for 5 consecutive days with 2 days off scheduled for 3 cycles measured upto 120 days", "conditions": "time <= 120 day"}, "[1]": {"test": "Toxicity in SCID nude mouse xenografted with human MCF7 cells assessed as body weight loss at 50 to 100 mg/kg, ip administered once daily for 5 consecutive days with 2 days off scheduled for 3 cycles measured upto 60 days", "type": "organism-based", "conditions": "in vivo, 1440 h, dose 50-100 mg/kg, time < 60 day"}, "[2]": {"test": "Antiproliferative activity against human EB1 cells assessed as inhibition of cell viability measured for 6 to 7 days by cell titer glo assay", "type": "functional, cell-based", "outline": "(§2)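 Tumor lines plated in recommended growth media, overnight at 37°C, 5% CO2, then given serial dilutions; a T=0 plate read with CellTiter-Glo at dosing. After 6–7 d of exposure, viability read by CellTiter-Glo luminescence. No-cell wells subtracted, data expressed as % of DMSO control.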"}, "SW48": {"system": "SW48", "test": "Antiproliferative activity against human SW48 cells assessed as inhibition of cell viability measured for 6 to 7 days by cell titer glo assay", "type": "functional, cell-based", "outline": "(§3)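 Cells seeded in recommended growth medium, held overnight at 37°C in 5% CO2, then exposed to serial dilutions of inhibitor for 6–7 d. A time-zero plate was read with CellTiter-Glo at dosing. Luminescent viability read at the end. No-cell wells subtracted as background, data expressed as percent of DMSO control.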"}, "JIYOYE": {"system": "JIYOYE", "test": "Antiproliferative activity against human JIYOYE cells assessed as inhibition of cell viability measured for 6 to 7 days by cell titer glo assay", "type": "functional, cell-based", "outline": "as §1"}, "[3]": {"test": "Antiproliferative activity against human HuNS1 cells assessed as inhibition of cell viability measured for 6 to 7 days by cell titer glo assay", "type": "functional, cell-based", "outline": "as §1"}, "[4]": {"test": "Toxicity in SCID nude mouse xenografted with human HL-60 cells assessed as body weight loss at 100 mg/kg, ip administered once daily for 5 consecutive days with 2 days off scheduled for 2 cycles measured upto 60 days", "type": "organism-based", "conditions": "in vivo, 1440 h, time < 60 day"}, "A549": {"system": "A549", "test": "Induction of mitotic alteration in human A549 cells formation of unorganized chromosomes at 12 to 330 nmol/L incubated for 24 hrs by immunofluorescent microscopy based analysis", "type": "functional, cell-based", "conditions": "dose lower […], dose upper 330.0 nmol/L"}, "RL": {"system": "RL", "test": "Antiproliferative activity against human RL cells assessed as inhibition of cell viability measured for 6 to 7 days by cell titer glo assay", "type": "functional, cell-based", "outline": "as §3"}, "CTV-1": {"system": "CTV-1", "test": "Antiproliferative activity against human CTV-1 cells assessed as inhibition of cell viability measured for 6 to 7 days by cell titer glo assay", "type": "functional, cell-based", "outline": "as §2"}, "SW480": {"system": "SW480", "test": "Antiproliferative activity against human SW480 cells assessed as inhibition of cell viability measured for 6 to 7 days by cell titer glo assay", "type": "functional, cell-based", "outline": "as §3"}, "NCI-H358": {"system": "NCI-H358", "test": "Antiproliferative activity against human NCI-H358 cells assessed as inhibition of cell viability measured for 6 to 7 days by cell titer glo assay", "type": "functional, cell-based", "outline": "as §1"}, "CCRF-SB": {"system": "CCRF-SB", "test": "Antiproliferative activity against human CCRF-SB cells assessed as inhibition of cell viability measured for 6 to 7 days by cell titer glo assay", "type": "functional, cell-based", "outline": "as §2"}, "CRO-AP2": {"system": "CRO-AP2", "test": "Antiproliferative activity against human CRO-AP2 cells assessed as inhibition of cell viability measured for 6 to 7 days by cell titer glo assay", "type": "functional, cell-based", "outline": "as §2"}, "CCRF-HSB-2": {"system": "CCRF-HSB-2", "test": "Antiproliferative activity against human HSB-2 cells assessed as inhibition of cell viability measured for 6 to 7 days by cell titer glo assay", "type": "functional, cell-based", "outline": "as §1"}, "[5]": {"test": "Antiproliferative activity against human BDCM cells assessed as inhibition of cell viability measured for 6 to 7 days by cell titer glo assay", "type": "functional, cell-based", "outline": "as §2"}, "HL-60": {"system": "HL-60", "test": "Antitumor activity in human HL-60 cells xenografted in SCID mouse assessed as median survival time at 50 mg/kg, ip administered once daily for 5 consecutive days with 2 days off scheduled for 2 cycles measured upto 120 days", "type": "functional", "conditions": "time <= 120 day"}, "CCRF-CEM": {"system": "CCRF-CEM", "test": "Antiproliferative activity against human CCRF-CEM cells assessed as inhibition of cell viability measured for 6 to 7 days by cell titer glo assay", "type": "functional, cell-based", "outline": "as §2"}, "NCI-H460": {"system": "NCI-H460", "test": "Antiproliferative activity against human NCI-H460 cells assessed as inhibition of cell viability measured for 6 to 7 days by cell titer glo assay", "type": "functional, cell-based", "outline": "as §3"}, "OCI-AML-3": {"system": "OCI-AML-3", "test": "Antiproliferative activity against human OCI-AML-3 cells assessed as inhibition of cell viability measured for 6 to 7 days by cell titer glo assay", "type": "functional, cell-based", "outline": "as §3"}, "MOLT-3": {"system": "MOLT-3", "test": "Antiproliferative activity against human MOLT-3 cells assessed as inhibition of cell viability measured for 6 to 7 days by cell titer glo assay", "type": "functional, cell-based", "outline": "as §1"}, "HuT78": {"system": "HuT78", "test": "Antiproliferative activity against human HuT78 cells assessed as inhibition of cell viability measured for 6 to 7 days by cell titer glo assay", "type": "functional, cell-based", "outline": "as §1"}, "HCT-116": {"system": "HCT-116", "test": "In vivo inhibition of Aurora B in human HCT-116 cells xenografted in athymic nude mouse assessed as inhibition of HH3-S10 phosphorylation administered as single ip dose incubated for 0.5 to 72 hrs", "type": "functional, organism-based", "conditions": "dose 25-100 mg/kg, time 0.5-72 hrs"}, "SR": {"system": "SR", "test": "Antiproliferative activity against human SR cells assessed as inhibition of cell viability measured for 6 to 7 days by cell titer glo assay", "type": "functional, cell-based", "outline": "as §3"}, "SW-620": {"system": "SW-620", "test": "Antitumor activity in human SW620 cells xenografted in SCID mouse assessed as reduction in tumor growth at 25 to 100 mg/kg, ip administered once daily for 5 consecutive days with 2 days off scheduled for 3 cycles measured upto 60 days", "type": "functional, organism-based", "conditions": "dose 25-100 mg/kg, time 60.0 day"}, "[6]": {"molecular_target": "Aurora kinase C (Homo sapiens) (UniProt Q9UQB9)", "sequence (Q9UQB9 whole entry)": "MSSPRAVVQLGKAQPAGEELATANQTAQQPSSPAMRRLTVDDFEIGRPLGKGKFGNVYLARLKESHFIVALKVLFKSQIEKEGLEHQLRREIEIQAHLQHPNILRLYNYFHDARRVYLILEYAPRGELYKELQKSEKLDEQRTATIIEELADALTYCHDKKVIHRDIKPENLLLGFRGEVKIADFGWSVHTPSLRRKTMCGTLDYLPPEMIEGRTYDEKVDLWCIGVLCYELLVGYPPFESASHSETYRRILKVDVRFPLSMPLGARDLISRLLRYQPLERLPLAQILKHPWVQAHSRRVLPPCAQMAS", "test": "Binding affinity to Aurora C (unknown origin) assessed as dissociation half life"}, "[7]": {"test": "Antiproliferative activity against human Hs 445 cells assessed as inhibition of cell viability measured for 6 to 7 days by cell titer glo assay", "type": "functional, cell-based", "outline": "as §1"}, "U2OS": {"system": "U2OS", "test": "Antiproliferative activity against human U2OS cells assessed as inhibition of cell viability measured for 6 to 7 days by cell titer glo assay", "type": "functional, cell-based"}, "[8]": {"test": "Antiproliferative activity against human MJ cells assessed as inhibition of cell viability measured for 6 to 7 days by cell titer glo assay", "type": "functional, cell-based", "outline": "as §1"}, "Daudi": {"system": "Daudi", "test": "Antiproliferative activity against human Daudi cells assessed as inhibition of cell viability measured for 6 to 7 days by cell titer glo assay", "type": "functional, cell-based", "outline": "as §2"}, "HT": {"system": "HT", "test": "Antiproliferative activity against human HT cells assessed as inhibition of cell viability measured for 6 to 7 days by cell titer glo assay", "type": "functional, cell-based", "outline": "as §1"}, "[9]": {"test": "Toxicity in SCID nude mouse xenografted with human NCI-H460 cells assessed as body weight loss at 25 to 100 mg/kg, ip administered once daily for 5 consecutive days with 2 days off scheduled for 3 cycles measured upto 60 days relative to control", "type": "organism-based", "conditions": "in vivo, 1440 h, dose 25-100 mg/kg, time < 60 day"}}, "note": "Calls of active or inactive are those of the source. The rule behind the calls is not given here.", "data": [{"smiles": "CCn1cc(-c2ccnc3[nH]c(-c4cccc(CN(C)C)c4)cc23)c(-c2ccc(NC(=O)N(C)C)cc2)n1", "note": "[GSK-1070916]", "values": [{"measurement": "EC50", "setting": "NCI-H1299", "result": 23, "unit": "nM"}, {"measurement": "MST", "setting": "MV-4-11 (human)", "result": 70, "unit": "days"}, {"measurement": "Activity", "setting": "[1]", "result": "Toxic"}, {"measurement": "EC50", "setting": "[2]", "result": 7, "unit": "nM"}, {"measurement": "EC50", "setting": "SW48", "result": 2, "unit": "nM"}, {"measurement": "EC50", "setting": "JIYOYE", "result": 5, "unit": "nM"}, {"measurement": "EC50", "setting": "[3]", "result": 9, "unit": "nM"}, {"measurement": "Activity", "setting": "[4]", "result": "Toxic"}, {"measurement": "Activity", "setting": "A549", "result": "Active"}, {"measurement": "EC50", "setting": "RL", "result": 10, "unit": "nM"}, {"measurement": "EC50", "setting": "CTV-1", "result": 4, "unit": "nM"}, {"measurement": "EC50", "setting": "SW480", "result": 3, "unit": "nM"}, {"measurement": "EC50", "setting": "NCI-H358", "result": 4, "unit": "nM"}, {"measurement": "EC50", "setting": "CCRF-SB", "result": 2, "unit": "nM"}, {"measurement": "EC50", "setting": "CRO-AP2", "result": 3, "unit": "nM"}, {"measurement": "EC50", "setting": "CCRF-HSB-2", "result": 3, "unit": "nM"}, {"measurement": "EC50", "setting": "[5]", "result": 26, "unit": "nM"}, {"measurement": "MST", "setting": "HL-60", "result": 83, "unit": "days"}, {"measurement": "EC50", "setting": "CCRF-CEM", "result": 7, "unit": "nM"}, {"measurement": "EC50", "setting": "NCI-H460", "result": 14, "unit": "nM"}, {"measurement": "EC50", "setting": "OCI-AML-3", "result": 4, "unit": "nM"}, {"measurement": "EC50", "setting": "MOLT-3", "result": 5, "unit": "nM"}, {"measurement": "EC50", "setting": "HuT78", "result": 14, "unit": "nM"}, {"measurement": "Activity", "setting": "HCT-116", "result": "Dose-Dependent Effect"}, {"measurement": "EC50", "setting": "SR", "result": 3, "unit": "nM"}, {"measurement": "Activity", "setting": "SW-620", "result": "inactive"}, {"measurement": "T1/2", "setting": "[6]", "result": 4.5, "unit": "h"}, {"measurement": "EC50", "setting": "[7]", "result": 5, "unit": "nM"}, {"measurement": "EC50", "setting": "U2OS", "result": 34, "unit": "nM"}, {"measurement": "EC50", "setting": "[8]", "result": 7, "unit": "nM"}, {"measurement": "EC50", "setting": "Daudi", "result": 5, "unit": "nM"}, {"measurement": "EC50", "setting": "HT", "result": 7, "unit": "nM"}, {"measurement": "Activity", "setting": "[9]", "result": "< 15", "unit": "%"}]}]}
